Test: Toxicity liver stage against HepG2, at 10uM
Type: cell-based
Parameters: test concentration 10 uM, cell line HepG2-A16-CD81EGFP
Conditions: human, HepG2-A16-CD81EGFP cells; read-out: INHIBITION
How it was run: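 Uninfected HepG2-A16-CD81EGFP cells, 3 × 10^3 per well, 1536-well, plated on prespotted compound at 10 μM final, parasite-free screening media added to match infected plates; puromycin 10 μM positive, DMSO 0.5% negative; run in parallel with 48 h PbLuc assay at 37 °C, 5% CO2; viability by CellTiter-Glo luminescence, normalized to controls.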

COCCCN(Cc1ccccn1)S(=O)(=O)Cc1ccccc1
cytotoxicity at 10 µM: 14.4%

CC(=O)N1CC[C@H]2NC(=O)N(Cc3ccccc3)C(=O)[C@H]21
cytotoxicity at 10 µM: 4.47%

Cc1nn(-c2cc(Cl)cc(Cl)c2)c(C)c1CCC(=O)O
cytotoxicity at 10 µM: 3.8%

Cn1nc(-c2cccc(Cl)c2)c(Br)c1C(=O)O
cytotoxicity at 10 µM: -56.5%

Cc1nc(N(C)C)nc(C)c1NC(=O)c1ccccc1C(F)(F)F
cytotoxicity at 10 µM: -1.94%

CC(C)CN1C[C@H]2CCN(C(=O)NC3CCCC3)CC[C@H]2S1(=O)=O
cytotoxicity at 10 µM: 7.31%

c1cc(-c2nnc3sc(CCN4CCCC4)nn23)ccn1
cytotoxicity at 10 µM: -4.31%

O=c1[nH]c2c(c(=O)n1C1CCCCC1)CCC2Nc1ccc(Cl)cc1 (stereo unspecified)
cytotoxicity at 10 µM: 9.78%

CC(C)Cc1nc(OCC(=O)O)c(C#N)c2c1CCC2
cytotoxicity at 10 µM: -5.93%

CN1CCN(C(=O)c2cc(NC(=O)c3ccccc3)n(C)n2)CC1
cytotoxicity at 10 µM: 4.07%

O=C(NCCCO)c1nnsc1-c1ccccc1
cytotoxicity at 10 µM: 7.47%

Cc1nn(Cc2ccc(C(=O)NCCCN3CCCC3=O)o2)c(C)c1Br
cytotoxicity at 10 µM: 9.35%

CC(C)N1CCC(c2cnc(-c3cncnc3)cn2)CC1
cytotoxicity at 10 µM: 2.55%

Cc1cccc(CN2CCCC2c2cncc(Nc3nncs3)n2)c1 (stereo unspecified)
cytotoxicity at 10 µM: -3.47%

Cc1nc(C)c(C(=O)N2CCCC2(C)C(=O)NC2CCCC2)o1 (stereo unspecified)
cytotoxicity at 10 µM: 0.61%

Cc1cc(C(=O)NCC(C)C)c2c(C3CCCN3)noc2n1 (stereo unspecified)
cytotoxicity at 10 µM: 7.05%

O=C1NC2(Cc3ccccc31)CN(CC1CCNC1)C2 (stereo unspecified)
cytotoxicity at 10 µM: 9.76%

OCc1c(Cl)ncn1-c1ccccc1
cytotoxicity at 10 µM: -8.99%

NC(=O)CS(=O)(=O)Cc1csc(-c2ccccc2)n1
cytotoxicity at 10 µM: -9.59%

Cc1noc(C2CCCN(C(=O)c3cc(Cl)cn3C)C2)n1 (stereo unspecified)
cytotoxicity at 10 µM: 1.33%

CN1CCN(S(=O)(=O)c2ccc(Sc3nccn3C)nc2)CC1
cytotoxicity at 10 µM: 10.2%

CS(=O)(=O)CCn1ccc(NC(=O)c2c(F)cccc2F)n1
cytotoxicity at 10 µM: 18.2%

Cc1nc(NCc2nnc(C)n2C)c2c(CC(C)C)csc2n1
cytotoxicity at 10 µM: 9.56%

O=C(O)c1ccn(-c2ccc(NC(=O)c3ccccc3Cl)cc2)n1
cytotoxicity at 10 µM: -140%

Cc1cc(C)c(CNC(=O)NCCNc2ccccn2)c(=O)[nH]1
cytotoxicity at 10 µM: -37%

Cc1nc(CCCNC(=O)c2cc(F)ccc2O)n[nH]1
cytotoxicity at 10 µM: -5.32%

CC(C)(C)CCCC(=O)Nc1ccnn1C1CCS(=O)(=O)C1 (stereo unspecified)
cytotoxicity at 10 µM: -9.92%

CCc1nc(C)c(C(C)N(C)CCc2ccncc2)s1 (stereo unspecified)
cytotoxicity at 10 µM: 23.5%

N#Cc1cccnc1N1CCCN(C(=O)CCc2cccs2)CC1
cytotoxicity at 10 µM: -15.8%

COc1ccc(NC(=O)CN2CCCCC2C2OCCO2)cc1 (stereo unspecified)
cytotoxicity at 10 µM: 30.9%

O=C(NC1CCN(C2CC2)CC1)NC1CCOc2ccc(Br)cc21 (stereo unspecified)
cytotoxicity at 10 µM: -3.43%

CN(Cc1ccco1)Cc1ccccc1CNC(=O)c1csnn1
cytotoxicity at 10 µM: 7.88%

CCOCC(O)CN1CCN(C(=O)c2ccc(N(C)C)nc2)CC1 (stereo unspecified)
cytotoxicity at 10 µM: -5.18%

CN(Cc1cnn(C)c1)C(=O)c1ccnc(OC2CCC2)c1
cytotoxicity at 10 µM: 3.82%

Cc1cc(C)n(CC2CN(Cc3ccc(C(N)=O)cc3)CCO2)n1 (stereo unspecified)
cytotoxicity at 10 µM: -15.1%

Cn1ncc2c(=O)[nH]c(CN3CCCc4cc(F)cc(F)c43)nc21
cytotoxicity at 10 µM: -1.76%

CCC(C)NC(=O)CS(=O)(=O)Cc1nc(-c2cccs2)no1 (stereo unspecified)
cytotoxicity at 10 µM: 2.04%

N#CCCN(Cc1ccccn1)Cn1cc(Cl)cn1
cytotoxicity at 10 µM: 1.49%

CS(=O)(=O)NCC1(c2ccccc2Br)CC1
cytotoxicity at 10 µM: -5.51%

CN(C)S(=O)(=O)NCC1(c2ccccc2Br)CC1
cytotoxicity at 10 µM: 1.94%

CCc1noc(CC)c1CC(=O)N1CCN(C(C#N)C(C)C)CC1 (stereo unspecified)
cytotoxicity at 10 µM: -9.66%

Cc1nc(-c2ccccc2)n(CC(=O)NC(C2CC2)C2CC2)n1
cytotoxicity at 10 µM: 11%

COc1ccsc1C(=O)Nc1cc(Br)c(=O)n(C)c1
cytotoxicity at 10 µM: -11%

COc1ccc(CSc2nnc(N)n2C2CC2)cc1Cl
cytotoxicity at 10 µM: 0.00426%

CCC(C)NS(=O)(=O)c1ccc(C(=O)N(C)C2(C#N)CCC2)cc1 (stereo unspecified)
cytotoxicity at 10 µM: 16.1%

OC(COCc1ccccc1F)CN1CCC(Cn2cccn2)CC1 (stereo unspecified)
cytotoxicity at 10 µM: -10.2%

Cc1cnc(NCc2ccc(S(=O)(=O)N(C)C(C)C)cc2)nc1C
cytotoxicity at 10 µM: 10.2%

Cc1cc(C(C)NCCN2CCC(N(C)C)CC2)c(C)s1 (stereo unspecified)
cytotoxicity at 10 µM: -0.85%

Cc1cc(NCCOCCS(C)(=O)=O)nc2ccccc12
cytotoxicity at 10 µM: 4.4%

CCOC1CCN(CCc2nc(-c3cccc(Cl)c3)no2)CC1
cytotoxicity at 10 µM: -0.139%

NC(=O)CCCNC(=O)COc1ccccc1C(F)(F)F
cytotoxicity at 10 µM: 2.49%

Cn1cc(CN2CCC[C@]3(C[C@H](Oc4ccccn4)CO3)C2)cn1
cytotoxicity at 10 µM: 5.44%

CC(C)(C)CC(=O)N1C[C@H]2CCN[C@H]2C1
cytotoxicity at 10 µM: 4.19%

CNC(=O)[C@H]1C[C@@H]2CN(C(=O)c3cncc(C)c3)C[C@@H]2N1C
cytotoxicity at 10 µM: -107%

Cc1ccc(NC(=O)N2CCC3(CCC(C(=O)N(C)C)O3)CC2)cc1 (stereo unspecified)
cytotoxicity at 10 µM: -99.2%

O=C(c1cscn1)N1CCc2ncc(CN3CCOCC3)n2CC1
cytotoxicity at 10 µM: -75.6%

O=C(c1ccnnc1)N1C[C@@H]2COC[C@]2(COCC2CC2)C1
cytotoxicity at 10 µM: -73.2%

Cn1cc(-c2nnn3c2COC(CNCc2ccccn2)C3)cn1 (stereo unspecified)
cytotoxicity at 10 µM: 0.298%

Nc1ncccc1CN1CCCn2nc(CCC(=O)NC3CC3)cc2C1
cytotoxicity at 10 µM: 1.45%

NC(=O)Cn1ccnc1C1CCCN(Cc2ccccc2OC(F)F)C1 (stereo unspecified)
cytotoxicity at 10 µM: -22%

COCCc1ncc(CN2CCC3(CCCN(CC4CC4)C3)C2)cn1 (stereo unspecified)
cytotoxicity at 10 µM: -4.07%

CCc1cnc(C)nc1NCc1cnc2c(c1)CCC2
cytotoxicity at 10 µM: 8.83%

COc1cc(CN2CC(=O)N(c3ccc(C)cc3)CC2C)cc(OC)c1 (stereo unspecified)
cytotoxicity at 10 µM: 1.28%

CN(CCc1noc(C2CC2)n1)C(=O)CCc1cc2n(n1)CCCNC2
cytotoxicity at 10 µM: -0.645%

Cc1cc(C)nc(NCc2nnc3n2CCCCC3)n1
cytotoxicity at 10 µM: -10.6%

CC(Nc1nc(-c2ccncc2)nc2c1CCNC2)c1ccccc1 (stereo unspecified)
cytotoxicity at 10 µM: -9.94%

Cc1cc(C)n(C2CCN(C(=O)CN3C(=O)CSc4ccccc43)C2)n1 (stereo unspecified)
cytotoxicity at 10 µM: -15.3%

CCN1CC(C(=O)NCc2nc(C3CCCCC3)no2)CC1=O (stereo unspecified)
cytotoxicity at 10 µM: -3.68%

CCN1CCCC(c2c(-c3ccccc3)ncn2Cc2cccnc2)C1 (stereo unspecified)
cytotoxicity at 10 µM: -6.75%

CC(=O)c1ccc(-c2cnn(CC(=O)Nc3ccnn3C)c2)nc1
cytotoxicity at 10 µM: 1.99%

Fc1cccc(-c2cccc(N3CCC(NC4CCCOC4)CC3)c2)c1 (stereo unspecified)
cytotoxicity at 10 µM: 12%

C=C(C)COc1cccc(C(=O)N2CCC3(CC2)CN(C)CCN3C)c1
cytotoxicity at 10 µM: -52.4%

CC(C)c1noc(Cn2ncn3cccc3c2=O)n1
cytotoxicity at 10 µM: -4.1%

O=C(c1cc(F)cc(Cl)c1)N1CCN(CCO)[C@@H]2CS(=O)(=O)C[C@@H]21
cytotoxicity at 10 µM: -2.24%

CCCc1cc(C(=O)N(C)Cc2cnn(-c3cccc(OC)c3)c2)[nH]n1
cytotoxicity at 10 µM: -2.4%

COc1ccccc1-n1cc(C(=O)NCCCn2nc(C)nc2C)cn1
cytotoxicity at 10 µM: 5.02%

CCN1CC2(CCC1=O)CCN(Cc1nncn1C(C)C)CC2
cytotoxicity at 10 µM: 8.39%

Cc1nc2c(c(NC3CCN(Cc4cccnc4)CC3)n1)CCNCC2
cytotoxicity at 10 µM: -1.14%

Cc1nnc2n1CCN(Cc1ncc(-c3ccc(F)cc3)o1)C2
cytotoxicity at 10 µM: -10.7%

Cc1nc(C2CCCN2CC(=O)N2CCc3ccccc32)no1 (stereo unspecified)
cytotoxicity at 10 µM: -19.6%

CCc1nc(C2CCCN2CCC(=O)N2CCc3ccccc32)no1 (stereo unspecified)
cytotoxicity at 10 µM: -23.7%

COc1ccc(C2=CCN(C(=O)CN(C)Cc3ccco3)CC2)cc1
cytotoxicity at 10 µM: -6.16%

O=C(Cc1ccccc1)NCCNC(=O)c1scnc1Cl
cytotoxicity at 10 µM: -1.55%

Cn1ccc(C(=O)NCc2ccc(N3CCCCC3)nc2)cc1=O
cytotoxicity at 10 µM: -10.8%

CCc1csc(C2CCCN(C(=O)COc3cc(C)on3)C2)n1 (stereo unspecified)
cytotoxicity at 10 µM: -9.71%

Cc1cccc(NC(=O)N2CCN(Cc3noc(C4CC4)n3)CC2)c1
cytotoxicity at 10 µM: -10.1%

CN(Cc1ccncc1)CC(c1cccs1)N1CCOCC1 (stereo unspecified)
cytotoxicity at 10 µM: -15.7%

COc1ccc(Cl)cc1NCC(=O)NCCc1ccccn1
cytotoxicity at 10 µM: -8.26%

CC(C)CCN(C)C(=O)c1nc(S(C)(=O)=O)n2ccccc12
cytotoxicity at 10 µM: -9.91%

CC(Cn1ccnc1)NC(=O)NCCc1ccccn1 (stereo unspecified)
cytotoxicity at 10 µM: -6.05%

COc1ccc(C2=CCN(C(=O)CN(C)CC(C)C#N)CC2)cc1 (stereo unspecified)
cytotoxicity at 10 µM: -9.52%

Cc1ccn(-c2ccc(C(=O)N3CCCC(n4ccnc4)C3)cc2)n1 (stereo unspecified)
cytotoxicity at 10 µM: -8.31%

CCN(Cc1cccc2c1OCO2)C(=O)Nc1ccncc1
cytotoxicity at 10 µM: 2.58%

CC(C)c1nc2c(n1C)CCN(CC(=O)Nc1nccs1)C2
cytotoxicity at 10 µM: 1.88%

OCCN(Cc1ccncc1)CC1(c2ccc(Cl)cc2)CC1
cytotoxicity at 10 µM: 9.39%

Cn1nc(C2CCN(C(=O)Cc3cccc(F)c3)CC2)c2cccnc21
cytotoxicity at 10 µM: -0.439%

Fc1ccc(CN2CCCn3nnc(COCC4CC4)c3C2)cc1
cytotoxicity at 10 µM: -109%

CO[C@@H]1CCN(Cc2cccs2)[C@@H]2CN(Cc3ccncc3)C[C@@H]21
cytotoxicity at 10 µM: 3.93%

O=C(c1ccoc1)N1CCOC2(COCCN(c3ncccn3)C2)C1 (stereo unspecified)
cytotoxicity at 10 µM: -98.4%

Cc1nc(COC[C@@H]2CC[C@H]3[C@H](CCN3c3ncccn3)O2)cs1
cytotoxicity at 10 µM: 2.19%

OC1CCN(Cc2c(C3CCCNC3)[nH]c3ncccc23)CC1 (stereo unspecified)
cytotoxicity at 10 µM: -0.542%

CCS(=O)(=O)Nc1ccc2c(c1)C1(CCOCC1)CN2C
cytotoxicity at 10 µM: -107%

COc1ccc2ccccc2c1CNCC1CCS(=O)(=O)C1 (stereo unspecified)
cytotoxicity at 10 µM: 4.51%

Cn1cc(-c2ncc3c(c2C(=O)O)CCN(CC2CC2)C3)cn1
cytotoxicity at 10 µM: -104%

COCCNC(=O)[C@@]12CCO[C@@H]1CCN(Cc1ccncc1)C2
cytotoxicity at 10 µM: -77.3%

Cc1ccc(CN2C[C@@H]3[C@@H](C2)OCC(=O)N3Cc2ccncc2)s1
cytotoxicity at 10 µM: -67.7%

CS(=O)(=O)N1CCc2ccc(=O)n(CCN3CCCC3)c2CC1
cytotoxicity at 10 µM: 0.108%

CCN1C(=O)CCC12CCCN(Cc1nccs1)C2 (stereo unspecified)
cytotoxicity at 10 µM: -73.5%

c1cnc(N2CCC3(COCCN(CC4CC4)C3)C2)nc1 (stereo unspecified)
cytotoxicity at 10 µM: 0.668%

CCOCCC(=O)N1C[C@@H]2CC[C@H]1CN(Cc1ccncc1)C2
cytotoxicity at 10 µM: -11.1%

Cc1nnsc1CN1C[C@@H]2CC[C@H]1CN(Cc1ccccc1)C2
cytotoxicity at 10 µM: 0.929%

Reference: ChEMBL document CHEMBL4513216, “Probing the Open Global Health Chemical Diversity Library for Multistage-Active Starting Points for Next-Generation Antimalarials” (ACS Infect Dis, 2020)
